# Substitutions are numbered along the chain they refer to. Several values for one entry are separate records, joined by “and”; a condition that tells them apart may be missing. Equal entries are not always repeated. Where two headings read alike, the source gives them in different places.
# Legend:
# [1] = Rat PK IV/PO crossover study; format: in vivo
# Procedure, shortened: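 Male Sprague–Dawley rats with carotid and jugular cannulae (n = 2) were dosed IV at 1.0 mg/kg in 10% EtOH, 50% PEG 400 and 40% saline. For oral dosing, fasted rats received 3 mg/kg by gavage as a microsuspension in 30% Captisol. Carotid blood was sampled from 0.117 to 24 h, and EDTA plasma was analysed by LC/MS/MS. Parameters came from noncompartmental analysis.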
# [2] = Plasma protein binding by equilibrium dialysis, rat; format: in vitro ADME; details: pH 7.4
# Procedure, shortened: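 Plasma spiked with test article was dialysed against 25 mM phosphate buffer, pH 7.4, by equilibrium dialysis for 4 h at 37 °C with shaking. Aliquots from each chamber were matrix-matched, extracted with ice-cold acetonitrile, centrifuged and quantified by LC/MS/MS.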
# [3] = test system: human M2–M5; experiment: Calcium mobilization selectivity, human M2–M5; format: cell-based; details: Figure 4A
# Procedure, shortened: (§1)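 Muscarinic receptor-expressing CHO cells were plated at 20,000 cells/well in medium without G418 the day before. They were loaded with 1.15 μM Fluo-4 AM for 45 min at 37 °C in HBSS with 20 mM HEPES and 2.5 mM probenecid. Test compound (10-point 1:3 series, top final 30 μM) was added for 2.5 min, then EC20 ACh for 1 min. Calcium flux was fitted with a four-parameter logistic curve.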
# [4] = test system: rat M2-M5; experiment: Calcium mobilization selectivity, rat M2-M5; format: cell-based; details: Figure 4B
# Procedure, shortened: as §1
# [5] = test system: nonhuman primate (NHP); experiment: Nonhuman primate adverse effect assessment; format: in vivo
# [6] = target: T1, dog M1 (Canis lupus familiaris, UniProt A0A8I3RVA9); experiment: Calcium mobilization assay, low expression M1 dog line; format: cell-based
# T1 sequence (A0A8I3RVA9 1-460): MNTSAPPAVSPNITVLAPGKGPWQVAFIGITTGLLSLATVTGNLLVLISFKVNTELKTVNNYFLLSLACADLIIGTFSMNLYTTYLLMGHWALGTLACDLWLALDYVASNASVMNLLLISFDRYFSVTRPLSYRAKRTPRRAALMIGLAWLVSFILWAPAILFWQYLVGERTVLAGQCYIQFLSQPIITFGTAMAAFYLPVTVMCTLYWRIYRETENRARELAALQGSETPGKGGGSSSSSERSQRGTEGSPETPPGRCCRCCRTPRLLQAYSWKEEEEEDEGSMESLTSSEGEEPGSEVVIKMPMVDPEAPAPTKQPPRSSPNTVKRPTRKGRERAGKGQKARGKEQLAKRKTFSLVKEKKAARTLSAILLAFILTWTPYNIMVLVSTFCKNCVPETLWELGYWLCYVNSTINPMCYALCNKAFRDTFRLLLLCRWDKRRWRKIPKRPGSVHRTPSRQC
# [7] = target: cytochrome P450 2C9 (Homo sapiens, UniProt P11712); experiment: CYP450 inhibition in human liver microsomes, 2C9; format: in vitro ADME
# [8] = target: T2, M1 (Homo sapiens, UniProt P11229); experiment: Calcium mobilization assay, high expression human M1 cell line; format: cell-based
# T2 sequence (P11229 1-460): T1 sequence (A0A8I3RVA9 1-460) with I155V, R246P, T248A, T265A, P312Q, R331K, E335D, A343P, N393D
# Procedure, shortened: as §1
# [9] = test system: mice; experiment: Modified Irwin Toxicology Battery in mice; format: in vivo, mouse; details: 100 mg/kg i.p.
# [10] = target: T3, cytochrome P450 1A2 (Homo sapiens, UniProt P05177); experiment: CYP450 inhibition in human liver microsomes, 1A2; format: in vitro ADME
# T3 sequence (P05177 1-516): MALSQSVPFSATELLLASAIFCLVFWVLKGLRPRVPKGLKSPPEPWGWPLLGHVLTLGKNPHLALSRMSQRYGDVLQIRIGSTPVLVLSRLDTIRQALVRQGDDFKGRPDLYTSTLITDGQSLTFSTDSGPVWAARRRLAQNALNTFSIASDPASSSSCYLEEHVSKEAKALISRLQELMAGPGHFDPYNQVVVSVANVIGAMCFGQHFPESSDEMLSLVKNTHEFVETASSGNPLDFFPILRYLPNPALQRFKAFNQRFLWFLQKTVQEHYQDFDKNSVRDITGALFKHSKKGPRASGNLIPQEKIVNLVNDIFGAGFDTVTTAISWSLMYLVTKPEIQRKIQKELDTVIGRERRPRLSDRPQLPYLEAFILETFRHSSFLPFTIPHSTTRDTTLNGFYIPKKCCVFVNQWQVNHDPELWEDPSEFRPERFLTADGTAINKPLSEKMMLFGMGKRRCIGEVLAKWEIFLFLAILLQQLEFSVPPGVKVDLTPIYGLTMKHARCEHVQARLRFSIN
# [11] = test system: mice; experiment: High dose phenotypic mouse seizure liability screen; format: in vivo; details: 100 mg/kg i.p., up to 3 h
# [12] = target: T2, M1; experiment: M1 PAM potency at increasing ACh concentration; format: cell-based; details: for EC50: M1 PAM potency
# [13] = target: P-gp (Homo sapiens, UniProt P08183); experiment: MDCK P-gp efflux and permeability; format: in vitro ADME
# [14] = ACh concentration increased to EC70
# Sequence of P-gp (P08183 whole entry): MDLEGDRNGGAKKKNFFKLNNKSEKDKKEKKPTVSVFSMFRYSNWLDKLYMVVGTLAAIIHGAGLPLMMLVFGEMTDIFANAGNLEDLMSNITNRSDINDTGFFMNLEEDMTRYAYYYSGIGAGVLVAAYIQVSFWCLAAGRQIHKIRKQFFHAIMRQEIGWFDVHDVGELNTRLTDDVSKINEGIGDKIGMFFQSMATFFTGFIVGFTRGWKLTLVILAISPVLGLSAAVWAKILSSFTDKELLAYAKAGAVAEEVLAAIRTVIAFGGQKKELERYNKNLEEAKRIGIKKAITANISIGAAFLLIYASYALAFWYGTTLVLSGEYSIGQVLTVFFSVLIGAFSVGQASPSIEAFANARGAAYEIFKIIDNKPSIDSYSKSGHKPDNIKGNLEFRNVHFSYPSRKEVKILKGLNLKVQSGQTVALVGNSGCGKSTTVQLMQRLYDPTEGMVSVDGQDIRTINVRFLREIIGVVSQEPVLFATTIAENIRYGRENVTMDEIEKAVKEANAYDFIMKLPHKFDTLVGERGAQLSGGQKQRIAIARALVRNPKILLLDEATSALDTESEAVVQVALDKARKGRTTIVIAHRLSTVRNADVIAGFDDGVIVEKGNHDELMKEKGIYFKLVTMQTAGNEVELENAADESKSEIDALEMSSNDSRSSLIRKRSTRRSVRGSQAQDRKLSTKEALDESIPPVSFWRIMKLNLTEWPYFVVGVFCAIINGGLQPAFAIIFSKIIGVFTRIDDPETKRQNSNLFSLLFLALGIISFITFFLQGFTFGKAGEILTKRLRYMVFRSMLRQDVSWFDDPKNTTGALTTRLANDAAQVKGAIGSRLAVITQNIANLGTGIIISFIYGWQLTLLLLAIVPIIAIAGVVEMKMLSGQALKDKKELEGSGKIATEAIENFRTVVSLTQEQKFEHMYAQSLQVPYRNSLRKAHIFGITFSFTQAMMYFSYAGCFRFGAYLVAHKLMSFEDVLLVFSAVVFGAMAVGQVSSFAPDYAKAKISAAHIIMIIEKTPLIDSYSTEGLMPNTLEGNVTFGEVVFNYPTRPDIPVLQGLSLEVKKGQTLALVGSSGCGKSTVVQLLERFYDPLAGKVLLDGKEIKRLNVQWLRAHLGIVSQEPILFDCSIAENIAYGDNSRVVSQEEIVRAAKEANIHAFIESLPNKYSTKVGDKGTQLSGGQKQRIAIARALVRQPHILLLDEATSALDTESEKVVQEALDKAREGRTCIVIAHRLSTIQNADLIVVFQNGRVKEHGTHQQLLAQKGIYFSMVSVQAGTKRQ
# Sequence of cytochrome P450 2C9 (P11712 whole entry): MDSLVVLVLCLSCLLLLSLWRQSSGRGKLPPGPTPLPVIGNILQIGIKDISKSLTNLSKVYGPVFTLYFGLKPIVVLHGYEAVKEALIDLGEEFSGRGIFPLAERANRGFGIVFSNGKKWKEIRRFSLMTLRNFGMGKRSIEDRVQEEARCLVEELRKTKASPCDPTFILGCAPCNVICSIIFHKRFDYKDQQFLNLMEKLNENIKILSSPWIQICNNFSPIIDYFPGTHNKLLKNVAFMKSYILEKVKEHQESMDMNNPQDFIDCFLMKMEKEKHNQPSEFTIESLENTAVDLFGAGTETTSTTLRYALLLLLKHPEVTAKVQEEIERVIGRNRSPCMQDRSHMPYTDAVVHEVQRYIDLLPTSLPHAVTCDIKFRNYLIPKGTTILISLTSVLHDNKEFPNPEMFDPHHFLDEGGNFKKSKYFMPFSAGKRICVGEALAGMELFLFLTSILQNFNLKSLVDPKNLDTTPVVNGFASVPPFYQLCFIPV
compound,measurement,setting,value
"O=C(N[C@H]1CCCC[C@@H]1O)[C@H]1CN(Cc2ccc(-n3cccn3)cc2)c2ccccc2O1 [VU0486846, (2R)-N-[(1S,2S)-2-Hydroxycyclohexyl]-4-[(4-pyrazol-1-ylphenyl)-methyl]-2,3-dihydro-1,4-benzoxazine-2-carboxamide]",half-life,"[1]; male, Sprague-Dawley, rat, plasma",1.2 h
same,Vd,"[1]; male, Sprague-Dawley, rat, plasma, intravenous, 1 mg/kg",1.8 L/kg
same,clearance,"[1]; male, Sprague-Dawley, rat, plasma, iv, 1 mg/kg",89 mL/min/kg
same,bioavailability,"[1]; male, Sprague-Dawley, rat, plasma, po, 3 mg/kg",95.9%
same,Adverse events or cholinergic side effects in PK study,[1]; rat PK study,No adverse events or cholinergic side effects
same,fraction unbound at 4 h,[2],0.11
same,Activity at human M2–M5 (selectivity),[3],highly selective
same,Activity at human M2–M5 (selectivity),[3]; listed as 16,inactive
same,Activity at rat M2–M5 (selectivity),[4],highly selective
same,Activity at rat M2–M5 (selectivity),[4]; listed as 16,inactive
same,total plasma levels,[5],~ 2 μM
same,Adverse effects,[5]; at achieved plasma levels,without any adverse effects
same,EC50,"[6]; M1 PAM EC50, dog M1 line, low expression",380 nM
same,EC50,"[6]; M1 PAM pEC50, dog M1 line, low expression",389 nM
same,EC50,"[6]; M1 agonist activity EC50, dog M1 line, compound alone",> 10000 nM
same,Emax,"[6]; read-out: M1 PAM efficacy, % ACh Max",78 ± 1%
same,Emax,"[6]; read-out: M1 agonist activity, % ACh Max",18 ± 0.2%
same,IC50,[7],18800 nM
same,EC50,"[8]; Human M1 CRC EC50, Figure 4A",308 nM
same,EC50,"[8]; M1 PAM EC50, human M1, high expression line, EC20 ACh",310 nM
same,EC50,"[8]; M1 PAM pEC50, human M1, high expression line, EC20 ACh",295 nM
same,EC50,"[8]; M1 agonist activity pEC50, human M1, high expression line, compound alone",4070 nM and 4270 nM
same,"M1 PAM efficacy, % ACh Max","[8]; human M1, high expression line",85 ± 2 % ACh Max
same,"M1 agonist activity, % ACh Max","[8]; human M1, high expression line, compound alone",39 ± 3 % ACh Max and 29 ± 6 % ACh Max
same,free brain levels,[9],342 nM
same,free plasma levels,[9],2000 nM
same,total brain levels,[9],12.2 µM
same,total plasma levels,[9],18.2 µM
same,Cholinergic side effects or adverse effects,[9]; 3 h evaluation period,did not produce any cholinergic side effects or pronounced adverse effects
same,IC50,[10],> 30000 nM
same,Seizure liability,[11],devoid of seizure liability
same,"M1 PAM efficacy, % ACh Max",[12]; [14],90 ± 1 % ACh Max
same,EC50,[12]; [14],68 ± 11 nM
same,EC50,[12]; very low level of ACh (~EC9),430 ± 120 nM
same,"M1 PAM efficacy, % ACh Max",[12]; very low level of ACh (~EC9),84 ± 2 % ACh Max
same,human P-gp substrate,[13]; MDCK,not a human P-gp substrate
same,Papp,"[13]; human, MDCK",30 ×10⁻⁶ cm/s
same,efflux ratio,"[13]; human, MDCK-MDR1",0.9

# Reference: paper PMC6146057 (ACS chemical neuroscience, 2018)
